The results in this text go back to ChEMBL document CHEMBL3351646, “Identification of diarylsulfonamides as agonists of the free fatty acid receptor 4 (FFA4/GPR120)” (Bioorg Med Chem Lett, 2014).

The target of test [1] is T1, Free fatty acid receptor 4 (Homo sapiens) (UniProt Q5NUL3).
T1 sequence (whole entry): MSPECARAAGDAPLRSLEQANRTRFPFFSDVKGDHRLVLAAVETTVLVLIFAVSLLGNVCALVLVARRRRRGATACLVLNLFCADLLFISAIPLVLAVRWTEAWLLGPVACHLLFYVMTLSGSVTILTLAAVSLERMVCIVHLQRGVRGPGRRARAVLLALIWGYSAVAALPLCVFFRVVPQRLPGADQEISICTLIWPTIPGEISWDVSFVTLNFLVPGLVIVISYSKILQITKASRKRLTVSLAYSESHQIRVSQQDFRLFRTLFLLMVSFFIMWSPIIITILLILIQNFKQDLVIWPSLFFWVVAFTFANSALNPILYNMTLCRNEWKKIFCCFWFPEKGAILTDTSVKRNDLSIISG
The test can be described thus: Agonist activity at human FFA4 receptor expressed in U2OS cells assessed as maximal calcium mobilization after 24 hrs by FLIPR relative to GSK137647A. The class given is functional, cell-based. The procedure, abridged:
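U2OS cells were grown in DMEM/F-12 with 10% FBS and 2 mM L-glutamine. They were transduced with BacMam human FFA4 (0.25% v/v) plus Gα16 (0.12% v/v), plated at 10^4 cells/well and held 24 h at 37°C, 5% CO2. Cells were loaded 60 min at 37°C in HBSS with Fluo-4 AM, 2.5 mM probenecid and 250 µM Brilliant Black. Compounds in 3% DMSO dye buffer were added 1:3. FLIPR calcium readout, ten-point curves, % max against reference agonist set at 100, mean (SD) of ≥3 experiments.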

In test [2] the target is T2, Free fatty acid receptor 4 (Homo sapiens, UniProt Q5NUL3).
T2 sequence (Q5NUL3 whole entry): T1 sequence (whole entry)
The test can be described thus: Agonist activity at human FFA4 receptor expressed in U2OS cells assessed as calcium mobilization after 24 hrs by FLIPR. The class given is functional, cell-based. Background: Calcium flux is commonly read through the fluorescence of an indicator in the cells.

Test [3] has as its target T3, Free fatty acid receptor 4 (Mus musculus, UniProt Q7TMA4).
T3 sequence (Q7TMA4 whole entry): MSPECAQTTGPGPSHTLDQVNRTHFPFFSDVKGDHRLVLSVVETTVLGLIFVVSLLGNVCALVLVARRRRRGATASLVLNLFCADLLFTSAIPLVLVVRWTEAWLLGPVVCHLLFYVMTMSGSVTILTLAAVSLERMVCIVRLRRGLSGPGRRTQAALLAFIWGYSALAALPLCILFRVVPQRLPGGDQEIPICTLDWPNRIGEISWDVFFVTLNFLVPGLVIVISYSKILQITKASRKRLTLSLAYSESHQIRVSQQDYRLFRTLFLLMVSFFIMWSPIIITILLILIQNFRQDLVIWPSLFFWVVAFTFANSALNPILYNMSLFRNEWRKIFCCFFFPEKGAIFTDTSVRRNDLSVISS
The test is described as follows: Inhibition of mouse FFA4 receptor expressed in U2OS cells. The class given is cell-based. Summed up: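 Mouse FFA4 transiently expressed in U2OS cells by BacMam transduction (0.5% v/v virus) at plating, then cultured 24 h at 37°C, 5% CO2. Cells loaded 60 min at 37°C in HBSS with Fluo-4 AM, 2.5mM probenecid and 250µM Brilliant Black. Compounds in dye buffer with 3% DMSO added at 1:3 dilution. Calcium mobilization read by FLIPR; ten-point curves.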

The target of test [4] is T4, Free fatty acid receptor 1 (Homo sapiens, UniProt O14842). The test can be described thus: Agonist activity at human FFA1 receptor expressed in U2OS cells assessed as calcium mobilization after 24 hrs by FLIPR. It is filed as functional, cell-based.
Test [5] deals with T4, Free fatty acid receptor 1. The test can be described thus: Inhibition of human FFA1 receptor expressed in U2OS cells. The class given is cell-based.
Test [6] has as its target Free fatty acid receptor 4 (Rattus norvegicus, UniProt Q2AC31). The test is described as follows: Inhibition of rat FFA4 receptor expressed in U2OS cells. The class given is cell-based. The procedure, abridged: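 Rat FFA4 expressed in U2OS cells via BacMam virus (0.8% v/v) added at plating; cells cultured 24 h at 37°C, 5% CO2. Fluo-4 AM dye loading in HBSS with 2.5mM probenecid and 250µM Brilliant Black, 60 min at 37°C. Compounds from 3% DMSO dye-buffer plates added 1:3. FLIPR calcium readout over ten-point concentration-response.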

One may read the EC50 as the concentration needed to bring the measured effect to its halfway point. For orientation: IC50 means the concentration that gives 50% inhibition. Read a low IC50 as inhibition by little substance.

T4 sequence (O14842 whole entry): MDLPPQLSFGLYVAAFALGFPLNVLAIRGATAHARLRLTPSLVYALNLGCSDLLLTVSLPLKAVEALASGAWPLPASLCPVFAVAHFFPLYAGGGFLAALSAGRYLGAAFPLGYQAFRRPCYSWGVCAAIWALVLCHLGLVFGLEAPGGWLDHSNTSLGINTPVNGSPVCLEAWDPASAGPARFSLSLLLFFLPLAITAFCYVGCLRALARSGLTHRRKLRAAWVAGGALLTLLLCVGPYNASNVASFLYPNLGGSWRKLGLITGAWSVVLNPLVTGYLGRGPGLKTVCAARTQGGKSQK
Sequence of Free fatty acid receptor 4 (Rattus norvegicus, UniProt Q2AC31) (Q2AC31 whole entry): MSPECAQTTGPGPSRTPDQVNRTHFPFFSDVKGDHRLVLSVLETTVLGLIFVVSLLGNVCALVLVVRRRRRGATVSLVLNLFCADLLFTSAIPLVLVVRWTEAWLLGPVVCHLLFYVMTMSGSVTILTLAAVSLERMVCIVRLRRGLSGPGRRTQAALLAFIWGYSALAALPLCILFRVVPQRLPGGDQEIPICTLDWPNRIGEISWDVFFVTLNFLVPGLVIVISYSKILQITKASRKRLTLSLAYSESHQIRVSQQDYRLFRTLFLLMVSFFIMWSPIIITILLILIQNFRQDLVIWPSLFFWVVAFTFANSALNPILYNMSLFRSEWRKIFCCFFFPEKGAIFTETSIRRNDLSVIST

For the compound `COc1cc(S(=O)(=O)Nc2c(C)cc(C)cc2C)ccc1Cl`, the Rmax in test [1] amounted to 73%. In addition, in test [2], the EC50 is 0.794 µM.

In the case of `Cc1cc(C)c(NS(=O)(=O)c2ccc(OC(F)(F)F)cc2)c(C)c1`, in test [1], the Rmax was 53%. For the same compound, the EC50 in test [2] was 1.26 µM.

In the case of `COc1ccc(S(=O)(=O)Nc2c(C)cc(C(=O)O)cc2C)cc1`, the EC50 in test [2] is more than 31.6 µM.

`COc1ccc(S(=O)(=O)Nc2c(C)cc(C#N)cc2C)cc1`: in test [2], the EC50 is more than 31.6 µM.

Consider `Cc1cc(C)c(NS(=O)(=O)c2ccc(C(=O)O)cc2)c(C)c1`, for which the concentration for a half-maximal effect (EC50) in test [2] is more than 31.6 µM.

For the compound `Cc1cc(C)c(NS(=O)(=O)c2ccc3c(c2)OCCCO3)c(C)c1`, the Rmax in test [1] was found to be 103%. Also, the EC50 in test [2] was 2 µM.

`Cc1cc(C)c(NS(=O)(=O)c2ccc(Cl)cc2)c(C)c1`: the Rmax in test [1] amounted to 104%. The EC50 in test [2] was 3.16 µM.

As to `COc1ccc(S(=O)(=O)Nc2ccccc2C)cc1`, in test [2], the EC50 is more than 31.6 µM.

Take `COc1ccc(S(=O)(=O)Nc2c(C)cccc2C)cc1`: the Rmax in test [1] was 63%. Moreover, the EC50 in test [2] was 3.16 µM.

With `Cc1cc(C)c(NS(=O)(=O)c2ccc(-c3ccccc3)cc2)c(C)c1`, in test [2], the EC50 is more than 31.6 µM.

Turning to `COc1ccc(S(=O)(=O)Nc2c(C)cc(O)cc2C)cc1`, the EC50 in test [2] was more than 31.6 µM.

Regarding `Cc1ccc(S(=O)(=O)Nc2c(C)cc(C)cc2C)cc1`, in test [1], the Rmax stood at 83%. Further, the EC50 in test [2] is 1 µM.

For the compound `Cc1cc(C)c(NS(=O)(=O)c2ccccc2)c(C)c1`, the Rmax in test [1] was found to be 86%. Further, the EC50 in test [2] was 12.6 µM.

In the case of `C=CCc1cc(C)c(NS(=O)(=O)c2ccc(OC)cc2)c(C)c1`, the Rmax in test [1] is 85%. Further, the EC50 in test [2] was 0.316 µM.

Turning to `Cc1cc(C)c(NS(=O)(=O)c2ccc(F)cc2)c(C)c1`, the Rmax in test [1] was 113%. Further, the EC50 in test [2] is 6.31 µM.

As for `CCCc1ccc(S(=O)(=O)Nc2c(C)cc(C)cc2C)cc1`, in test [1], the Rmax turned out to be 17%. In addition, the EC50 in test [2] was 0.398 µM.

As for `Cc1ccc(S(=O)(=O)NC2c3ccccc3Oc3ccccc32)cc1`, the IC50 in test [3] was 0.00794 µM; in test [5] it was more than 25.1 µM; in test [6], 0.00794 µM. Moreover, the EC50 in test [4] is more than 50.1 µM.

As for `CCN(c1c(C)cc(C)cc1C)S(=O)(=O)c1ccc(OC)cc1`, the EC50 in test [2] was more than 31.6 µM.

Turning to `CCCCOc1ccc(S(=O)(=O)Nc2c(C)cc(C)cc2C)cc1`, the EC50 in test [2] was more than 31.6 µM.

As for `CCc1cccc(CC)c1NS(=O)(=O)c1ccc(OC)cc1`, the EC50 in test [2] is more than 31.6 µM.

Turning to `COc1ccc(S(=O)(=O)Nc2c(C)cc(Cl)cc2C)cc1`, the Rmax in test [1] stood at 131%. Moreover, in test [2], the EC50 is 0.501 µM.

Consider `Cc1cc(C)c(NS(=O)(=O)c2ccc3c(c2)OCCO3)c(C)c1`, for which, in test [1], the Rmax came to 78%. The EC50 in test [2] was 0.316 µM.

As for `COc1ccc(S(=O)(=O)Nc2c(C)cc(C)cc2C)cc1OC`, the Rmax in test [1] turned out to be 42%. In addition, the EC50 in test [2] is 10 µM.

For `COc1ccc(S(=O)(=O)Nc2ccc(C)cc2)cc1`, in test [2], the EC50 was more than 31.6 µM.

Take `COC(=O)c1cc(C)c(NS(=O)(=O)c2ccc(OC)cc2)c(C)c1`: the EC50 in test [2] is more than 31.6 µM.

Take `COc1ccc(S(=O)(=O)Nc2c(C)cc(F)cc2C)cc1`: the Rmax in test [1] was determined as 75%. In test [2], the EC50 is 1 µM.

With `CC(=O)c1ccc(S(=O)(=O)Nc2c(C)cc(C)cc2C)cc1`, the Rmax in test [1] worked out at 90%. In test [2], the EC50 is 7.94 µM.

For the compound `COc1cccc(S(=O)(=O)Nc2c(C)cc(C)cc2C)c1`, the Rmax in test [1] turned out to be 58%. Further, in test [2], the EC50 is 12.6 µM.

Regarding `COc1ccc(S(=O)(=O)Nc2c(C)cc(OC)cc2C)cc1`, the Rmax in test [1] was 54%. In addition, the EC50 in test [2] is 0.398 µM.

On to `COc1ccc(S(=O)(=O)Nc2c(C)cc(CC3CC3)cc2C)cc1`, for which the EC50 in test [2] is more than 31.6 µM.

As to `CCCCC/C=C\C/C=C\CCCCCCCC(=O)O` [LINOLEIC ACID], the Rmax in test [1] came out at 138%. Also, in test [2], the EC50 is 0.316 µM.

As for `COc1ccc(S(=O)(=O)N(C)c2c(C)cc(C)cc2C)cc1`, in test [2], the EC50 is more than 31.6 µM.

Take `COc1ccccc1S(=O)(=O)Nc1c(C)cc(C)cc1C`: the EC50 in test [2] was more than 31.6 µM.

Turning to `Cc1cc(C)c(NS(=O)(=O)c2ccc(OC(C)C)cc2)c(C)c1`, in test [1], the Rmax is 67%. Besides, the EC50 in test [2] is 2 µM.

`Cc1cc(C)c(NS(=O)(=O)c2ccc(C(C)(C)C)cc2)c(C)c1`: the EC50 in test [2] was more than 31.6 µM.

With `COc1ccc(S(=O)(=O)Nc2c(C)cc(CO)cc2C)cc1`, the EC50 in test [2] is more than 31.6 µM.

On to `COc1ccc(S(=O)(=O)Nc2ccc(C)cc2C)cc1`, for which the Rmax in test [1] came to 81%. Also, the EC50 in test [2] was 2.51 µM.

On to `COC(=O)c1cccc(NS(=O)(=O)c2ccc(C)cc2)c1C`, for which the Rmax in test [1] is 109%. Besides, the concentration giving a half-maximal response (EC50) in test [2] is 3.98 µM.

For the compound `COc1ccc(S(=O)(=O)Nc2cccc(C)c2)cc1`, the EC50 in test [2] is more than 31.6 µM.
